ChEMBL document CHEMBL1955756, “Design and synthesis of novel sulfonamide-containing bradykinin hB(2) receptor antagonists. Synthesis and structure-relationships of α,α-tetrahydropyranylglycine” (Bioorg Med Chem, 2012)
The source made the active and inactive calls. No cut-off for these calls is given here.

Tests used:
B2 bradykinin receptor [1] = target: T1, B2 bradykinin receptor (Homo sapiens, UniProt P30411); test: Antagonist activity at human bradykinin B2 receptor expressed in dhfr-deficient CHO cells assessed as inhibition of bradykinin-induced inositol monophosphate accumulation preincubated for 15 mins prior bradykinin induction measured after 40 mins by liquid scintillation spectrometry; format: functional, cell-based; settings: read-out: pA2 (converted)
T1 sequence (P30411 whole entry): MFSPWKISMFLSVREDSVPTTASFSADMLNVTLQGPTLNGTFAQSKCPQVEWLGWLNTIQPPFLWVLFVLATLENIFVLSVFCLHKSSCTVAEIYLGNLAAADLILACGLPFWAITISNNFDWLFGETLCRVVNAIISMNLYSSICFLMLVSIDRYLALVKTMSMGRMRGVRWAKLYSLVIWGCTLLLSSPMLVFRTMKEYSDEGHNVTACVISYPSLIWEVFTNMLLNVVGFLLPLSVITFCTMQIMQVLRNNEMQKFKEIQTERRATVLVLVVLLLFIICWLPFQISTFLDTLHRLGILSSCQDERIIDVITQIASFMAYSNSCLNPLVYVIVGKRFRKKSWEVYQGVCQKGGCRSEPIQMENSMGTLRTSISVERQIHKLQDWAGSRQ
Outline: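 CHOdhfr-/hB2R cells (1.8×10^5/well) plated overnight at 37 °C, labelled 24 h with myo-[3H]inositol (1 uCi/well). Antagonist pre-incubation 15 min, then BK 1×10^-11 to 1×10^-5 M for 40 min at 37 °C in Hepes pH 7.4 buffer with 25 mM LiCl. IP1 radioactivity by liquid scintillation. Agonist curves fitted for EC50; pA2 = log(CR−1) − log[antagonist].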

B2 bradykinin receptor [2] = target: T1, B2 bradykinin receptor; test: Displacement of [3H]-Bradykinin from human bradykinin B2 receptor expressed in CHO cells membrane after 60 mins by scintillation counting; format: cell membranes
B1 bradykinin receptor = target: T2, B1 bradykinin receptor (Homo sapiens, UniProt P46663); test: Displacement of [3H][desArg9]Lys-Bradykinin from human bradykinin B1 receptor expressed in CHO cells; format: cell-based
T2 sequence (P46663 whole entry): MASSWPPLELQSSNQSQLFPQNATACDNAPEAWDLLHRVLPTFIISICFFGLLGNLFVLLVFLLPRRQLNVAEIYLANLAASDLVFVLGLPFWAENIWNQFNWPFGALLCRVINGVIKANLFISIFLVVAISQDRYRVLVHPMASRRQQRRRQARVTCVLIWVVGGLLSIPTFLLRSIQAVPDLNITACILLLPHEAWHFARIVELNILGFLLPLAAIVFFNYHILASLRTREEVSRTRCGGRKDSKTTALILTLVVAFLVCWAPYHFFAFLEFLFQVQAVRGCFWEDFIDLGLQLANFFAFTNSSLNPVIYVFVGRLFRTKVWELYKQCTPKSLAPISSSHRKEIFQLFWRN

B2 bradykinin receptor [3] = target: T3, B2 bradykinin receptor (Cavia porcellus, UniProt O70526); test: Antagonist activity at guinea pig bradykinin B2 receptor in longitudinal smooth muscle assessed as inhibition of bradykinin-induced contractile responses; format: functional; settings: read-out: pA2 (converted)
T3 sequence (O70526 whole entry): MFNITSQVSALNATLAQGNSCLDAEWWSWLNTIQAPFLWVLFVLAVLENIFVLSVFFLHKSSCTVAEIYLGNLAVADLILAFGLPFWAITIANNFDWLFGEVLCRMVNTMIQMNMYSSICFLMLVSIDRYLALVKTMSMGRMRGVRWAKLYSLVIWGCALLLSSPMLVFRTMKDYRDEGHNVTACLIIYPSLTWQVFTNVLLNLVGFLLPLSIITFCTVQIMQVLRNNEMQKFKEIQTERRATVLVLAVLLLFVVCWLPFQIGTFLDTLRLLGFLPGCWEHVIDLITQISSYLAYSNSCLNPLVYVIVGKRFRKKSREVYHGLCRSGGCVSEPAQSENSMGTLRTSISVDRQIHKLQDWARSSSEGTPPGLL

Cavia porcellus = test: Inhibition of bradykinin-induced bronchoconstriction in anesthetized Dunkin-Hartley guinea pig at […], it 5 mins prior bradykinin-induction for every 30 mins up to 210 mins; format: functional, organism-based
Outline: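 Anaesthetized male Dunkin Hartley guinea pigs, 350–400 g. Compound given intratracheally, then repeated iv BK challenges (10 nmol/kg) with bronchoconstriction recorded.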

Kb (B2 bradykinin receptor [1]): 0.316 nM
Ki (B2 bradykinin receptor [2]): 0.0794 nM
Ki (B1 bradykinin receptor): > 10000 nM
Kb (B2 bradykinin receptor [3]): 0.0631 nM
Compound: Cc1cc(C)c2cccc(OCc3c(Cl)ccc(S(=O)(=O)NC4(C(=O)N5CCN(C(=O)CCCC[N+](C)(C)C)CC5)CCOCC4)c3Cl)c2n1
inhibition (Cavia porcellus): inactive
